# An excerpt weighted towards active compounds, which were near 3.7% of everything screened.
# KCNQ1 pot: potentiators or activators of KCNQ1 channel, primary screen, cell-based, thallium flux, high-throughput; CHO-K1 KCNQ1, thallium flux FluxOR fluorescence; stronger effect = higher value; 310,000 compounds, 0.35% hits; AID 2648, 2010; B-score at 10 µM; Potassium voltage-gated channel subfamily KQT member 1 (Homo sapiens), P51787;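 active means fluorescence ratio B-score, a plate-corrected score, at least three library SD, with initial intensity B-score within 5 SD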
#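 Medium – assay buffer, equal DMSO in all wells · Material – CHO-K1 cell line with stable KCNQ1 potassium channel expression · Signal – kinetic FluxOR thallium fluorescence, 10-s 1-Hz baseline, 110-s post-stimulus read · Compound – single concentration per compound, DMSO matched to controls · Schedule – 37 °C overnight plating, 90-min dark dye load, 20-min compound pretreatment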
# KCNK9 inh: KCNK9 potassium channel inhibitors, primary screen, HEK293 cells, thallium flux; 310,000 compounds, 1.2% hits; B-score at 10 µM; AID 488922, 2010; FluxOR thallium flux fluorescence; stronger effect = lower value;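 active means ratio B-score over 3 SD below the library mean, with starting fluorescence within 5 SD of its mean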;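 further: negative B-score means less thallium flux so channel inhibition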
# Kir21 block: inhibitors of mouse Kir2.1 inward-rectifier potassium channel | Inward rectifier potassium channel 2 (Mus musculus), P35561 | HEK293-Kir2.1, FluxOR thallium flux fluorescence; stronger effect = lower value | B-score at 10 µM | 310,000 compounds, 0.85% hits | AID 1672, 2009;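 active means fluorescence ratio B-score at or below minus 3 SD of library scores, with starting-brightness B-score within 2 SD, cut at about -4.2 in these data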;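 further: channel flux triggered by added potassium and thallium sulfate stimulus; B-score of peak minus minimum fluorescence over baseline after thallium stimulus; more negative B-score means stronger Kir2.1 block with less thallium influx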
# Target sequence (P35561 whole entry, looked up): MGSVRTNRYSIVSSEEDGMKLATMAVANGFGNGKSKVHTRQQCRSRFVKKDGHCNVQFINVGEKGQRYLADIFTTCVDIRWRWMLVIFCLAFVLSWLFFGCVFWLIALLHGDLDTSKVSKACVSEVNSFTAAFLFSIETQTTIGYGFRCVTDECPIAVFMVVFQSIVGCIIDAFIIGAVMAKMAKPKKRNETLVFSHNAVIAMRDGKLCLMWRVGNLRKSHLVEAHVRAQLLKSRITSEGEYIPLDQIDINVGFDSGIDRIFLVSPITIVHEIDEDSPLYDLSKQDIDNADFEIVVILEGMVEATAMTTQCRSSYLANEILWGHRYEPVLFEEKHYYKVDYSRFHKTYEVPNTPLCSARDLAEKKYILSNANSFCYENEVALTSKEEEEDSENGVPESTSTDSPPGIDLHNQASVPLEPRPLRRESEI
# hERG protect: hERG rescue from dofetilide block, primary screen, cell-based, CHO-hERG, FluxOR thallium flux, dofetilide IC70; Voltage-gated inwardly rectifying potassium channel KCNH2 (Homo sapiens), Q12809; dofetilide IC70 present; activation (rescue from dofetilide block), less the hit threshold, % at 10 µM; 310,000 compounds, 0.51% hits; AID 1511, 2009;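 active means activation above the mean of controls blocked by dofetilide plus 5 SD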;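 further: thallium influx through hERG after potassium depolarization seen as dye fluorescence rise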
# KCNQ1 block: inhibitors of human KCNQ1 channel, primary screen, cell-based, thallium flux, high-throughput; AID 2642, 2010; 310,000 compounds, 1.3% hits; CHO-K1 KCNQ1, FluxOR thallium flux fluorescence; stronger effect = higher value; B-score at 10 µM; Potassium voltage-gated channel subfamily KQT member 1 (Homo sapiens), P51787;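 active means compounds whose thallium flux B-score, printed positive for inhibition, exceeds three library SD while starting fluorescence stays within three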;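 further: channel opened by potassium depolarization with thallium stimulus after 20 min compound exposure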
# KCNK3 block: human KCNK3 channel inhibitors, primary screen, CHO cells, FluxOR thallium flux, B-score | Potassium channel subfamily K member 3 (Homo sapiens), O14649 | FluxOR fluorescence; stronger effect = lower value | B-score at 10 µM | 340,000 compounds, 0.84% hits;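 active means B-score under library mean minus 4 SD, starting fluorescence ratio at most library mean plus 5 SD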;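 further: more negative B-score means stronger inhibition of thallium flux through KCNK3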
# KCNK9 inh conf: KCNK9 potassium channel inhibitors, confirmation, HEK293 cells, thallium flux, duplicate. AID 492992, 2010. 4,900 compounds, 43% hits. FluxOR thallium flux fluorescence. inhibition, % at 10 µM. shares compounds with KCNK9 inh;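 active means thallium signal inhibited by more than 5 SD of the compound-free buffer control wells, on both duplicate plates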;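 further: 0% = assay buffer control wells without compound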
# Kir2-1 spec: mouse Kir2.1 channel inhibition, confirmation, selectivity assay for KCNK9 modulator project, cell-based, HEK293, thallium flux; 4,900 compounds, 4% hits; AID 492993, 2010; shares compounds with KCNK9 inh; Kir2.1 cells, FluxOR thallium flux fluorescence; inhibition, % at 10 µM;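 active means thallium signal drop more than 5 SD beyond the mean of the no-compound control wells, seen in both duplicate plates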;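 further: signal is fluorescence rise after thallium addition divided by baseline fluorescence; plate controls were assay buffer only for no effect and full block by chlorpromazine control for full effect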
# KCNK9 uninduced: thallium flux in non-induced HEK293 cells, confirmation, counter-screen for KCNK9 inhibitor project, cell-based, second counter screen, non-induced KCNK9-HEK293; 4,900 compounds, 40% hits; FluxOR thallium flux; inhibition, % at 10 µM; shares compounds with KCNK9 inh; AID 492997, 2010;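 active means thallium signal drop beyond 5 SD of the untreated control mean, on both duplicate plates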;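 further: plate controls were buffer only IC0 wells for no effect and SID17386958 at its maximal inhibitory level for full effect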
# KCNK3 confirm: retest of human KCNK3 channel inhibitors, confirmation, CHO cells, FluxOR thallium flux, triplicate | 2,400 compounds, 99% hits | AID 651638, 2012 | ratio percent of control, % at 10 µM | shares compounds with KCNK3 block | FluxOR fluorescence; 0% buffer, 100% carvedilol maximal block;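 active means ratio percent of control, averaged over triplicates, above buffer control mean plus 5 SD, cut at about 64% in these data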;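 further: ratio is the fluorescence rise from min to max over baseline after thallium stimulus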
# KCNK3 noninduced: thallium flux inhibition in non-induced cells, primary screen, counter-screen for KCNK3 inhibitor project, cell-based, non-induced KCNK3 line, FluxOR thallium, triplicate | shares compounds with KCNK3 block | non-induced KCNK3 parental cells; stronger effect = lower value | thallium flux ratio (lower = more inhibition) at 10 µM | 2,400 compounds, 40% hits;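 active means thallium flux ratio, averaged over three wells, more than 5 SD below the buffer control mean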;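 further: host cells are CHO cells without KCNK3 induction; ratio is peak minus trough fluorescence over baseline then normalized to buffer controls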
# An asterisk follows results filed as active; i = inactive; nt = no result shown; ! = not confirmed by another sample.
SMILES,KCNQ1 pot,KCNK9 inh,Kir21 block,hERG protect,KCNQ1 block,KCNK3 block,KCNK9 inh conf,Kir2-1 spec,KCNK9 uninduced,KCNK3 confirm,KCNK3 noninduced
O=C(Nc1cccc(-c2cn3c(n2)SCC3)c1)c1ccc(Br)o1,i,-10*,2.3,-16.2,i,i,37.0%*,i,i,109.3*,i
CCCCn1nnnc1SCC(=O)c1cc(Cl)ccc1OC,i,i,0.28,-10.8,i,i,nt,nt,nt,nt,nt
C=CCN1C(=O)c2ccccc2NC1c1ccc(Br)s1 (stereo not drawn),i,-9.19*,-3.75,-12.8,i,i,37.5%*,i,30.0%*,107.0*,i
CC1CCCCN1S(=O)(=O)c1ccc(NC(=O)c2cccs2)cc1 (stereo not drawn),i,-8.68*,-1.48,-11.9,i,i,41.0%*,i,i,88.3*,i
COc1cccc(C(=O)Nc2cccc(-c3nnc(-c4ccccc4)o3)c2)c1,i,-8.43*,-1.43,-16.0,i,-10.2*,46.5%*,i,30.0%*,103.0*,0.154*
O=C(COC(=O)CCC(=O)c1ccc(F)cc1)Nc1cccc(S(=O)(=O)N2CCCC2)c1,i,i,1.48,-12.1,i,i,i,i,i,nt,nt
COc1ccccc1OCC(=O)Nc1cccc(-c2nnc(-c3ccco3)o2)c1,i,-8.6*,0.72,-25.0,i,-10.2*,31.0%*,i,i,102.7*,i
CCOC(=O)COc1ccc(/C=C2/SC(=Nc3ccccc3)N(Cc3cccnc3)C2=O)cc1OC,i,i,1.27,-12.6,i,i,i,i,i,nt,nt
COc1cccc(-c2nn(-c3ccccc3)cc2C(=O)Nc2nccs2)c1,i,-15.2*,-0.7,-10.6,6*,-10.5*,35.0%*,i,i,99.7*,0.122*
Cc1ccc(OCCOCCOc2cccc3cccnc23)c(Br)c1,i,i,-1.95,-10.0,i,i,i,i,i,nt,nt
CC1CCC(C(C)C)C(OC(=O)Cn2c(-c3ccc(Br)cc3)[n+](C)c3ccccc32)C1 (stereo not drawn),i,-13.3*!,-14.9*,-31.1,10*,-15.7*,66.0%*,82.0%*,i,131.7*,i
NC(=O)Cc1ccc(C(=O)CSc2nnc(-c3ccncc3)n2C2CC2)s1,nt,nt,nt,nt,nt,i,nt,nt,nt,nt,nt
Cc1ccccc1OCC(=O)Nc1ccccc1N1CCC(C)CC1,i,-11.9*,0.17,-8.3,i,-10.2*,43.5%*,31.0%*,38.0%*,111.0*,i
O=C(c1ccc(Cl)c(S(=O)(=O)N2CCOCC2)c1)N(c1ccccn1)C1CCCCC1,i,i,-0.73,-3.6,i,i,i,i,i,nt,nt
CCCCN(CCCC)S(=O)(=O)c1ccc(NC(=O)c2cccs2)cc1,i,-8.64*,0.2,-18.8,i,i,48.0%*,i,44.0%*,120.7*,0.154*
NCc1ccccc1,nt,nt,nt,nt,nt,i,nt,nt,nt,nt,nt

# Bioassay records deposited in PubChem BioAssay by Johns Hopkins Ion Channel Center.
